We go through one molecule from ChEMBL document CHEMBL4190344, “Synthesis of substituted phenanthrene-9-benzimidazole conjugates: Cytotoxicity evaluation and apoptosis inducing studies” (Eur J Med Chem, 2017).

Activity calls are given as the source filed them. No cut-off for these calls is given here. Some results are limits rather than exact numbers.

In assay [1] the test system is BT-549. The assay can be described thus: Cytotoxicity in human BT549 cells incubated for 48 hrs by MTT assay. The format is functional, cell-based. Particulars: BT-549, 48 h. In short, it runs like this:
(§1)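 Cells (1 × 10^4/well) were seeded in medium with 10% FBS and left 24 h at 37 °C. Compound diluted in medium was then added, alongside a vehicle control, for 48 h. MTT (5 mg/mL stock) was added for 4 h, formazan dissolved in DMSO and absorbance read at 570 nm. IC50 taken as the concentration giving 50% inhibition.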
(Tetrazolium assays rely on reduction of a dye to a coloured formazan, in cell work by metabolically active cells.)

Assay [2] relates to HCT-116. The assay can be described thus: Cytotoxicity in human HCT116 cells incubated for 48 hrs by MTT assay. The format is functional, cell-based. Particulars: HCT-116, 48 h. The gist of the method: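 Cells (1 × 10^4/well) were seeded in medium with 10% FBS and left 24 h at 37 °C. Compound diluted in medium was then added, alongside a vehicle control, for 48 h. MTT (5 mg/mL stock) was added for 4 h, formazan dissolved in DMSO and absorbance read at 570 nm.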

The test system of assay [3] is HCT-15. The assay can be described thus: Cytotoxicity in human HCT15 cells incubated for 48 hrs by MTT assay. It counts as functional, cell-based. The conditions noted are these: HCT-15, 48 h. In short, it runs like this:
as §1

Assay [4] deals with PC-3. The assay can be described thus: Cytotoxicity in human PC3 cells assessed as reduction in cell viability at 2.5 to 10 uM incubated for 48 hrs by phase contrast microscopy. It counts as functional, cell-based. The gist of the method:
(§2)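 PC-3 cells at 1 × 10^5 cells/mL adhered overnight, then received compound at 2.5, 5.0 or 10.0 µM. After 48 h, morphology (viable cell number, nuclear shrinkage, detachment) was imaged by phase contrast microscopy.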

For assay [5], the system named is PC-3. The assay can be described thus: Induction of morphological changes in human PC3 cells assessed as increase in nuclear shrinkage at 2.5 to 10 uM incubated for 48 hrs by phase contrast microscopy. The format is functional, cell-based. The gist of the method:
as §2

Assay [6] concerns PC-3. The assay can be described thus: Induction of apoptosis in human PC3 cells assessed as induction of horse-shoe shaped nuclei formation at 2.5 to 10 uM incubated for 48 hrs by DAPI staining based fluorescence microscopy. It counts as functional, cell-based. The gist of the method:
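Compound-treated PC-3 cells were PBS-washed, permeabilised with 0.1% Tween 20 for 10 min and stained with 1 µM DAPI. Nuclear morphology was viewed by fluorescence microscopy at ex 359/em 461 nm, 200×.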

The subject of assay [7] is PC-3. The assay can be described thus: Cell cycle arrest in human PC3 cells assessed as accumulation at subG1 phase at 2.5 uM incubated for 24 hrs by propidium iodide staining based flow cytometry (reference value: 1.71%). It counts as functional. (In general: A flow cytometer gives signals particle by particle.)
In assay [8] the test system is PC-3. The assay can be described thus: Cell cycle arrest in human PC3 cells assessed as accumulation at S phase at 2.5 uM incubated for 24 hrs by propidium iodide staining based flow cytometry (reference value: 13.92%). It counts as functional.
Assay [9] concerns PC-3. The assay can be described thus: Cell cycle arrest in human PC3 cells assessed as accumulation at G0/G1 phase at 5 uM incubated for 24 hrs by propidium iodide staining based flow cytometry (reference value: 56.67%). It counts as functional.
For assay [10], the system named is PC-3. The assay can be described thus: Cell cycle arrest in human PC3 cells assessed as accumulation at subG1 phase at 5 uM incubated for 24 hrs by propidium iodide staining based flow cytometry (reference value: 1.71%). It counts as functional.
Assay [11] concerns PC-3. The assay can be described thus: Cell cycle arrest in human PC3 cells assessed as accumulation at G2/M phase at 5 uM incubated for 24 hrs by propidium iodide staining based flow cytometry (reference value: 25.96%). It counts as functional.
Assay [12] relates to PC-3. The assay can be described thus: Cell cycle arrest in human PC3 cells assessed as accumulation at S phase at 5 uM incubated for 24 hrs by propidium iodide staining based flow cytometry (reference value: 13.92%). The format is functional.
In assay [13] the test system is PC-3. The assay can be described thus: Cell cycle arrest in human PC3 cells assessed as accumulation at G0/G1 phase at 2.10 uM incubated for 24 hrs by propidium iodide staining based flow cytometry (reference value: 106.67%). The format is functional.
Assay [14] relates to PC-3. The assay can be described thus: Induction of reactive oxygen species in human PC3 cells at 2.5 to 10 uM pre-incubated with NAC before compound addition for 6 hrs by DCFDA dye based spectrofluorometry. It counts as functional, cell-based. The gist of the method:
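PC-3 cells (1 × 10^6 cells/mL) adhered overnight, then were treated at 2.5, 5.0 or 10.0 µM. Medium was replaced with DCFDA 10 µM for 30 min in the dark, and fluorescence read by spectrofluorometer at ex 488/em 525 nm. N-acetyl cysteine pretreatment before compound and H2O2 were used as comparisons.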

Assay [15] deals with PC-3. The assay can be described thus: Induction of mitochondrial membrane potential loss in human PC3 cells assessed as JC1 monomer level at 2.5 uM incubated for 24 hrs by JC1 staining based flow cytometry (reference value: 22.8%). The format is functional.
Assay [16] deals with PC-3. The assay can be described thus: Induction of mitochondrial membrane potential loss in human PC3 cells assessed as JC1 aggregate level at 5 uM incubated for 24 hrs by JC1 staining based flow cytometry (reference value: 76.94%). It counts as functional.
The test system of assay [17] is PC-3. The assay can be described thus: Induction of mitochondrial membrane potential loss in human PC3 cells assessed as JC1 aggregate level at 10 uM incubated for 24 hrs by JC1 staining based flow cytometry (reference value: 76.94%). The format is functional.
For assay [18], the system named is PC-3. The assay can be described thus: Induction of apoptosis in human PC3 cells assessed as early apoptotic cells level at 2.5 uM incubated for 24 hrs by annexin V-FITC/propidium iodide dual staining based flow cytometry (reference value: 11.76%). The format is functional. In short, it runs like this:
(§3)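 PC-3 cells were grown 24 h, then treated 24 h at 2.5, 5.0 or 10 µM. Cells were trypsinised, washed twice in ice-cold PBS and stained in binding buffer with Annexin V-FITC followed by propidium iodide at room temperature in the dark. 10,000 cells per sample were run on a flow cytometer, with quadrants scored as live, early apoptotic, late apoptotic or necrotic.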

The test system of assay [19] is PC-3. The assay can be described thus: Induction of apoptosis in human PC3 cells assessed as necrotic cells level at 2.5 uM incubated for 24 hrs by annexin V-FITC/propidium iodide dual staining based flow cytometry (reference value: 0.59%). The format is functional. In short, it runs like this:
as §3

For assay [20], the system named is PC-3. The assay can be described thus: Induction of apoptosis in human PC3 cells assessed as late apoptotic cells level at 5 uM incubated for 24 hrs by annexin V-FITC/propidium iodide dual staining based flow cytometry (reference value: 10.92%). It counts as functional. In short, it runs like this:
as §3

For assay [21], the system named is PC-3. The assay can be described thus: Induction of apoptosis in human PC3 cells assessed as necrotic cells level at 5 uM incubated for 24 hrs by annexin V-FITC/propidium iodide dual staining based flow cytometry (reference value: 0.59%). It counts as functional. In short, it runs like this:
as §3

Assay [22] relates to PC-3. The assay can be described thus: Induction of apoptosis in human PC3 cells assessed as late apoptotic cells level at 10 uM incubated for 24 hrs by annexin V-FITC/propidium iodide dual staining based flow cytometry (reference value: 10.92%). It counts as functional. The gist of the method:
as §3

Assay [23] concerns PC-3. The assay can be described thus: Cell cycle arrest in human PC3 cells assessed as accumulation at G2/M phase at 10 uM incubated for 24 hrs by propidium iodide staining based flow cytometry (reference value: […]).

For the molecule `COc1ccc2cc(-c3nc4ccc(F)cc4[nH]3)c3cc(OC)c(OC)cc3c2c1`, the IC50 in assay [1] was 13.2 µM; in [2], > 20 µM; in assay [3], > 20 µM. In addition, the result in [4], in assay [5] and in [6] was Active. The Activity in assay [7] came out at 3.08%; in assay [8] it was 11.3%; in assay [9] it was 49.29%; in assay [10], 5.01%; in [11] it was 29.78%; in assay [12], 14.21%. For the same molecule, the Activity in assay [13] is listed as 38.61%; in assay [15] it was 33.35%; in assay [16], 32.38%; in assay [17] it was 4.29%; in assay [18] it was 36.2%; in [19], 0.21%. In addition, the Activity in assay [20] amounted to 34.03%; in assay [21] it was 0.44%; in [22] it was 49.02%; in [23], 44.16%. Moreover, the result in assay [14] was inactive.

One may read the IC50 as the concentration that gives 50% inhibition. Read a high IC50 as weaker potency in that assay.
